Measurements from ChEMBL document CHEMBL1134346, “Labeling and evaluation of N-[11C]methylated quinoline-2-carboxamides as potential radioligands for visualization of peripheral benzodiazepine receptors” (J Med Chem, 2001).

Key:
Rattus norvegicus [1] = species: Rattus norvegicus; assay: Tissue (spleen) distribution in Albino male CD rats after 60 minutes expressed as percent of injected dose per gram of organ.; assay type: ADME, organism-based; conditions: in vivo, 1 h
Rattus norvegicus [2] = species: Rattus norvegicus; assay: Tissue (testicle) distribution in Albino male CD rats after 30 minutes expressed as percent of injected dose per gram of organ.; assay type: ADME, organism-based; conditions: in vivo, 0.5 h
Summary of the method: (§1)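 Male albino CD rats (225-250 g) received the 11C-labelled radioligand in saline by tail-vein injection. Three rats per time point were decapitated under light ether anaesthesia at 5, 15, 30, 60 or 90 min. Blood was collected heparinized and plasma separated by centrifugation. The pituitary was dissected from the brain. Lung, liver (three-lobe pieces) and right deltoid muscle were sampled, washed in cold saline, gamma-counted and weighed. Results are %I.D./g.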

Rattus norvegicus [3] = species: Rattus norvegicus; assay: Tissue (testicle) distribution in Albino male CD rats after 90 minutes expressed as percent of injected dose per gram of organ.; assay type: ADME, organism-based; conditions: in vivo, 1.5 h
Rattus norvegicus [4] = species: Rattus norvegicus; assay: Tissue (kidney) distribution in Albino male CD rats after 30 minutes expressed as percent of injected dose per gram of organ.; assay type: ADME, organism-based; conditions: in vivo, 0.5 h
Summary of the method: (§2)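 Radioligand given in saline into tail vein of male albino CD rats (225-250 g); 100-200 µCi per animal, 1-2 Ci/µmol at injection depending on radioligand. Three rats per time point were decapitated under light ether anaesthesia. Blood, plasma, brain regions and washed organs were weighed and gamma-counted. Uptake is %I.D./g tissue, mean ± SD.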

Rattus norvegicus [5] = species: Rattus norvegicus; assay: Tissue (kidney) distribution in Albino male CD rats after 60 minutes expressed as percent of injected dose per gram of organ.; assay type: ADME, organism-based; conditions: in vivo, 1 h; summary of the method: as §2
Rattus norvegicus [6] = species: Rattus norvegicus; assay: Tissue (kidney) distribution in Albino male CD rats after 90 minutes expressed as percent of injected dose per gram of organ.; assay type: ADME, organism-based; conditions: in vivo, 1.5 h; summary of the method: as §2
Rattus norvegicus [7] = species: Rattus norvegicus; assay: Tissue (liver) concentration of radioactivity at 30 min post-injection into Albino male CD rats with vehicle.; assay type: ADME, organism-based; conditions: in vivo, 0.5 h
Summary of the method: (§3)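 Separate groups of five rats received tail-vein PK 11195 (1.4-1.6 mg; 5 mg/kg) in 30 µL DMSO:EtOH 1:1, or vehicle alone, immediately before iv radioligand (90-170 µCi in saline, 0.9-1 Ci/µmol). Rats were decapitated at 30 min and tissues gamma-counted; values are %I.D./g.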

Rattus norvegicus [8] = species: Rattus norvegicus; assay: Tissue (liver) distribution in Albino male CD rats after 60 minutes expressed as percent of injected dose per gram of organ.; assay type: ADME, organism-based; conditions: in vivo, 1 h; summary of the method: as §1
[9] = biological target: Translocator protein (Rattus norvegicus) (UniProt P16257); assay: Tissue (lung) concentration of radioactivity at 30 min post-injection into Albino male CD rats after pretreatment with cold PK 11195.; assay type: functional
Summary of the method: (§4)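 Blocking study in male albino CD rats, five per group. Immediately before the 11C radioligand (in saline, i.v. tail vein), rats received 30 µL tail-vein PK 11195 (5 mg/kg; 1.4-1.6 mg) in DMSO:EtOH 1:1, or vehicle. Rats were decapitated at 30 min. Tissues were dissected, washed, gamma-counted and weighed as in the biodistribution study. Results are %I.D./g.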

Rattus norvegicus [10] = species: Rattus norvegicus; assay: Tissue (lung) concentration of radioactivity at 30 min post-injection into Albino male CD rats with vehicle.; assay type: ADME, organism-based; conditions: in vivo, 0.5 h; summary of the method: as §4
Rattus norvegicus [11] = species: Rattus norvegicus; assay: Tissue (lung) distribution in Albino male CD rats after 5 minutes expressed as percent of injected dose per gram of organ.; assay type: ADME, organism-based; conditions: in vivo; summary of the method: as §1
Rattus norvegicus [12] = species: Rattus norvegicus; assay: Tissue (lung) distribution in Albino male CD rats after 60 minutes expressed as percent of injected dose per gram of organ.; assay type: ADME, organism-based; conditions: in vivo, 1 h; summary of the method: as §1
Rattus norvegicus [13] = species: Rattus norvegicus; assay: Tissue (blood) distribution in Albino male CD rats after 15 minutes expressed as percent of injected dose per gram of organ.; assay type: ADME, organism-based; conditions: in vivo, 0.25 h; summary of the method: as §2
Rattus norvegicus [14] = species: Rattus norvegicus; assay: Tissue (blood) distribution in Albino male CD rats after 5 minutes expressed as percent of injected dose per gram of organ.; assay type: ADME, organism-based; conditions: in vivo; summary of the method: as §2
Rattus norvegicus [15] = species: Rattus norvegicus; assay: Tissue (blood) distribution in Albino male CD rats after 60 minutes expressed as percent of injected dose per gram of organ.; assay type: ADME, organism-based; conditions: in vivo, 1 h; summary of the method: as §2
Rattus norvegicus [16] = species: Rattus norvegicus; assay: Tissue (adrenal gland) distribution in Albino male CD rats after 5 minutes expressed as percent of injected dose per gram of organ.; assay type: ADME, organism-based; conditions: in vivo; summary of the method: as §2
Rattus norvegicus [17] = species: Rattus norvegicus; assay: Tissue (spleen) distribution in Albino male CD rats after 15 minutes expressed as percent of injected dose per gram of organ.; assay type: ADME, organism-based; conditions: in vivo, 0.25 h
Rattus norvegicus [18] = species: Rattus norvegicus; assay: Tissue (muscle) distribution in Albino male CD rats after 30 minutes expressed as percent of injected dose per gram of organ.; assay type: ADME, organism-based; conditions: in vivo, 0.5 h; summary of the method: as §1
Rattus norvegicus [19] = species: Rattus norvegicus; assay: Tissue (muscle) distribution in Albino male CD rats after 5 minutes expressed as percent of injected dose per gram of organ.; assay type: ADME, organism-based; conditions: in vivo; summary of the method: as §1
Rattus norvegicus [20] = species: Rattus norvegicus; assay: Tissue (cortex) distribution in Albino male CD rats after 15 minutes expressed as percent of injected dose per gram of organ.; assay type: ADME, organism-based; conditions: in vivo, 0.25 h; summary of the method: as §2
Rattus norvegicus [21] = species: Rattus norvegicus; assay: Tissue (cortex) distribution in Albino male CD rats after 60 minutes expressed as percent of injected dose per gram of organ.; assay type: ADME, organism-based; conditions: in vivo, 1 h; summary of the method: as §2
Rattus norvegicus [22] = species: Rattus norvegicus; assay: Tissue (cortex) distribution in Albino male CD rats after 90 minutes expressed as percent of injected dose per gram of organ.; assay type: ADME, organism-based; conditions: in vivo, 1.5 h; summary of the method: as §2
Rattus norvegicus [23] = species: Rattus norvegicus; assay: Tissue (muscle) distribution in Albino male CD rats after 60 minutes expressed as percent of injected dose per gram of organ.; assay type: ADME, organism-based; conditions: in vivo, 1 h; summary of the method: as §1
[24] = biological target: Translocator protein (Rattus norvegicus) (UniProt P16257); assay: Tissue (pituitary) concentration of radioactivity at 30 min post-injection into Albino male CD rats after pretreatment with cold PK 11195.; assay type: functional, tissue-based; conditions: Pituitary gland; summary of the method: as §4
Rattus norvegicus [25] = species: Rattus norvegicus; assay: Tissue (pituitary) concentration of radioactivity at 30 min post-injection into Albino male CD rats with vehicle.; assay type: ADME, organism-based, Pituitary gland; conditions: in vivo, 0.5 h; summary of the method: as §4
Rattus norvegicus [26] = species: Rattus norvegicus; assay: Tissue (pituitary) distribution in Albino male CD rats after 30 minutes expressed as percent of injected dose per gram of organ.; assay type: ADME, organism-based, Pituitary gland; conditions: in vivo, 0.5 h; summary of the method: as §1
Rattus norvegicus [27] = species: Rattus norvegicus; assay: Tissue (pituitary) distribution in Albino male CD rats after 60 minutes expressed as percent of injected dose per gram of organ.; assay type: ADME, organism-based, Pituitary gland; conditions: in vivo, 1 h; summary of the method: as §1
Rattus norvegicus [28] = species: Rattus norvegicus; assay: Tissue (pituitary) distribution in Albino male CD rats after 90 minutes expressed as percent of injected dose per gram of organ.; assay type: ADME, organism-based, Pituitary gland; conditions: in vivo, 1.5 h; summary of the method: as §1
Rattus norvegicus [29] = species: Rattus norvegicus; assay: Tissue (plasma) distribution in Albino male CD rats after 15 minutes expressed as percent of injected dose per gram of organ.; assay type: ADME, organism-based; conditions: in vivo, 0.25 h; summary of the method: as §1
Rattus norvegicus [30] = species: Rattus norvegicus; assay: Tissue (plasma) distribution in Albino male CD rats after 90 minutes expressed as percent of injected dose per gram of organ.; assay type: ADME, organism-based; conditions: in vivo, 1.5 h; summary of the method: as §1
Rattus norvegicus [31] = species: Rattus norvegicus; assay: Tissue (heart) distribution in Albino male CD rats after 15 minutes expressed as percent of injected dose per gram of organ.; assay type: ADME, organism-based; conditions: in vivo, 0.25 h; summary of the method: as §2
Rattus norvegicus [32] = species: Rattus norvegicus; assay: Tissue (heart) distribution in Albino male CD rats after 90 minutes expressed as percent of injected dose per gram of organ.; assay type: ADME, organism-based; conditions: in vivo, 1.5 h; summary of the method: as §2
Rattus norvegicus [33] = species: Rattus norvegicus; assay: Tissue (intestine) distribution in Albino male CD rats after 30 minutes expressed as percent of injected dose per gram of organ.; assay type: ADME, organism-based; conditions: in vivo, 0.5 h; summary of the method: as §2
Rattus norvegicus [34] = species: Rattus norvegicus; assay: Tissue (intestine) distribution in Albino male CD rats after 90 minutes expressed as percent of injected dose per gram of organ.; assay type: ADME, organism-based; conditions: in vivo, 1.5 h; summary of the method: as §2
[35] = biological target: Translocator protein (Rattus norvegicus) (UniProt P16257); assay: Tissue (kidney) concentration of radioactivity at 30 min post-injection into Albino male CD rats after pretreatment with cold PK 11195.; assay type: functional, tissue-based; summary of the method: as §3
Rattus norvegicus [36] = species: Rattus norvegicus; assay: Tissue (blood) distribution in Albino male CD rats after 90 minutes expressed as percent of injected dose per gram of organ.; assay type: ADME, organism-based; conditions: in vivo, 1.5 h; summary of the method: as §2
Rattus norvegicus [37] = species: Rattus norvegicus; assay: Tissue (cerebellum) distribution in Albino male CD rats after 5 minutes expressed as percent of injected dose per gram of organ.; assay type: ADME, organism-based; conditions: in vivo; summary of the method: as §2
[38] = biological target: Translocator protein (Rattus norvegicus) (UniProt P16257); assay: Tissue (cortex) concentration of radioactivity at 30 min post-injection into Albino male CD rats after pretreatment with cold PK 11195.; assay type: functional; summary of the method: as §3
Rattus norvegicus [39] = species: Rattus norvegicus; assay: Tissue (lung) distribution in Albino male CD rats after 15 minutes expressed as percent of injected dose per gram of organ.; assay type: ADME, organism-based; conditions: in vivo, 0.25 h; summary of the method: as §1
Rattus norvegicus [40] = species: Rattus norvegicus; assay: Tissue (intestine) distribution in Albino male CD rats after 15 minutes expressed as percent of injected dose per gram of organ.; assay type: ADME, organism-based; conditions: in vivo, 0.25 h; summary of the method: as §2

Chain of Translocator protein (Rattus norvegicus) (P16257 whole entry, looked up): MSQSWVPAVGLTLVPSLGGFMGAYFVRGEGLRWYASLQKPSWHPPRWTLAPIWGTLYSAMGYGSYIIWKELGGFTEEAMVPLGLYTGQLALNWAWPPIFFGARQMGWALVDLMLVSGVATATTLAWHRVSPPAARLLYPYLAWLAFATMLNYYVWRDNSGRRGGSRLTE

For `CCC(C)N(C)C(=O)c1nc2ccccc2c(-c2ccccc2)c1C` (stereo not given), the I.D./g (Rattus norvegicus [1]) was 1.25%, the I.D./g (Rattus norvegicus [2]) was 0.08% and the I.D./g (Rattus norvegicus [3]) was 0.08%. The I.D./g (Rattus norvegicus [4]) was 0.77%, the I.D./g (Rattus norvegicus [5]) was 0.78% and the I.D./g (Rattus norvegicus [6]) was 0.73%. It also gave an I.D./g (Rattus norvegicus [7]) of 0.3%, an I.D./g (Rattus norvegicus [8]) of 0.32% and an I.D./g [9] of under 0.14%. It also gave an I.D./g (Rattus norvegicus [10]) of 0.91%, an I.D./g (Rattus norvegicus [11]) of 3.09% and an I.D./g (Rattus norvegicus [12]) of 1.33%. For the same molecule, the I.D./g (Rattus norvegicus [13]) was 0.08%, the I.D./g (Rattus norvegicus [14]) was 0.13% and the I.D./g (Rattus norvegicus [15]) was 0.03%. For the same molecule, the I.D./g (Rattus norvegicus [16]) was 1.32%, the I.D./g (Rattus norvegicus [17]) was 0.92% and the I.D./g (Rattus norvegicus [18]) was 0.16%. It also gave an I.D./g (Rattus norvegicus [19]) of 0.11%, an I.D./g (Rattus norvegicus [20]) of 0.07% and an I.D./g (Rattus norvegicus [21]) of 0.04%. For the same molecule, the I.D./g (Rattus norvegicus [22]) was 0.03%, the I.D./g (Rattus norvegicus [23]) was 0.12% and the I.D./g [24] was under 0.07%. For the same molecule, the I.D./g (Rattus norvegicus [25]) was 0.25%, the I.D./g (Rattus norvegicus [26]) was 0.24% and the I.D./g (Rattus norvegicus [27]) was 0.25%. For the same molecule, the I.D./g (Rattus norvegicus [28]) was 0.2%, the I.D./g (Rattus norvegicus [29]) was 0.05% and the I.D./g (Rattus norvegicus [30]) was 0.02%. It also gave an I.D./g (Rattus norvegicus [31]) of 0.8%, an I.D./g (Rattus norvegicus [32]) of 1.23% and an I.D./g (Rattus norvegicus [33]) of 0.4%. For the same molecule, the I.D./g (Rattus norvegicus [34]) was 0.37%, the I.D./g [35] was under 0.16% and the I.D./g (Rattus norvegicus [36]) was 0.03%. For the same molecule, the I.D./g (Rattus norvegicus [37]) was 0.13%, the I.D./g [38] was over 0.04% and the I.D./g (Rattus norvegicus [39]) was 2.01%. The I.D./g (Rattus norvegicus [40]) was 0.32%.
